The source made the active and inactive calls. The calls are words filed in the database; no cut-off is given here.
Key:
Rattus norvegicus [1] = experiment: Anticonvulsant activity in rat assessed as protection against maximal electric shock-induced seizures at 30 mg/kg, po measured after 1 hr; format: functional, organism-based
How it was run: (§1)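 Rats dosed ip or orally as 0.5% methylcellulose suspension; maximal electroshock at listed time. Protection = abolition of hindlimb tonic extension; 4 rats per group, scored protected/tested.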

Mus musculus [2] = experiment: Anticonvulsant activity in mouse assessed as protection against 6 Hz psychomotor seizure at 20 mg/kg, ip after 4 hrs; format: functional, organism-based
How it was run: (§2)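 Suspension in 0.5% methylcellulose given ip to mice; corneal stimulation with 0.2 ms monopolar rectangular pulses at 6 Hz for 3 s from a constant current device, mice restrained then released to observation cage. Protected if normal exploratory behaviour resumed within 10 s of stimulation. Scored as protected/tested, 4 mice per group.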

Rattus norvegicus [3] = experiment: Anticonvulsant activity in rat assessed as protection against maximal electric shock-induced seizures at 30 mg/kg, po measured after 2 hrs; format: functional, organism-based; how it was run: as §1
Mus musculus [4] = experiment: Anticonvulsant activity in mouse assessed as protection against 6 Hz psychomotor seizure at 20 mg/kg, ip after […]; format: functional, organism-based
Mus musculus [5] = experiment: Anticonvulsant activity in mouse assessed as protection against 6 Hz psychomotor seizure at 20 mg/kg, ip after 1 hr; format: functional, organism-based; how it was run: as §2
Rattus norvegicus [6] = experiment: Anticonvulsant activity in rat assessed as protection against maximal electric shock-induced seizures at 30 mg/kg, ip measured after […]; format: functional, organism-based
[7] = target: Adenosine receptor A2a (Homo sapiens) (UniProt P29274); experiment: Displacement of [3H]CGS 21680 from human recombinant adenosine A2a receptor expressed in HEK293 cells at 10^-5 M; format: cell-based
Chain of Adenosine receptor A2a (Homo sapiens) (P29274 whole entry): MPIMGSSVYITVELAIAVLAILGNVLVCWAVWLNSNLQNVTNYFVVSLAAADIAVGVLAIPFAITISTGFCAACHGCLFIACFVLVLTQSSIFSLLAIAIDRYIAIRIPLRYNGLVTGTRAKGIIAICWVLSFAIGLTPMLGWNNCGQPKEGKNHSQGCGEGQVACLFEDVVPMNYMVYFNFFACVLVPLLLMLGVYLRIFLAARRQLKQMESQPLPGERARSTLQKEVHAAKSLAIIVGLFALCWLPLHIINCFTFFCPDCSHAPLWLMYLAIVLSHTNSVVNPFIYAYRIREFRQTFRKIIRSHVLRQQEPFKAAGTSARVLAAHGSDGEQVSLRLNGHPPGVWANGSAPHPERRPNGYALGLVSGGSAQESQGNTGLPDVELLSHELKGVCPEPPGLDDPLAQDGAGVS
How it was run: (§3)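 Radioligand binding screen run at a single test concentration of 10^-5 M. Each target used its stated receptor source (human recombinant CHO or HEK-293 cells, endogenous cell lines, or rat tissue membranes) with the listed radioligand.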

[8] = target: D(1B) dopamine receptor (Homo sapiens) (UniProt P21918); experiment: Displacement of [3H]SCH23390 from human recombinant Dopamine D5 receptor expressed in GH4 cells at 10^-5 M; format: cell-based
Chain of D(1B) dopamine receptor (Homo sapiens) (P21918 whole entry): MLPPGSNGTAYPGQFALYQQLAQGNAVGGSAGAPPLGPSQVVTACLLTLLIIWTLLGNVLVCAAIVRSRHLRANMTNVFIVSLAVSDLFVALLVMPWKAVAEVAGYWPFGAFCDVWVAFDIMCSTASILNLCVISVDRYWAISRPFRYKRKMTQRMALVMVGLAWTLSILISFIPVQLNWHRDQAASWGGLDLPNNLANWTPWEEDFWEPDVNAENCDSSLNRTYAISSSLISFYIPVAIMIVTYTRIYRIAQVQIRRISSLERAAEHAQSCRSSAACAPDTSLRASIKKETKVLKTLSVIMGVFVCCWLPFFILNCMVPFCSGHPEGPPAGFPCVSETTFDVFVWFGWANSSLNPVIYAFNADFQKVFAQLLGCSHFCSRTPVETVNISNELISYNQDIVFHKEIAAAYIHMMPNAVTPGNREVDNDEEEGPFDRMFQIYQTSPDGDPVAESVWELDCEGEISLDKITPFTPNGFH
How it was run: (§4)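 Radioligand displacement screen with the test agent at a single 10^-5 M concentration; receptor source and radioligand per target as tabulated (recombinant human cell lines or rat cerebral cortex/urinary bladder).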

[9] = target: C-X-C chemokine receptor type 2 (Homo sapiens) (UniProt P25025); experiment: Displacement of [125I]IL-8 from human recombinant CXCR2 receptor expressed in HEK293 cells at 10^-5 M; format: cell-based; how it was run: as §3
Chain of C-X-C chemokine receptor type 2 (Homo sapiens) (P25025 whole entry): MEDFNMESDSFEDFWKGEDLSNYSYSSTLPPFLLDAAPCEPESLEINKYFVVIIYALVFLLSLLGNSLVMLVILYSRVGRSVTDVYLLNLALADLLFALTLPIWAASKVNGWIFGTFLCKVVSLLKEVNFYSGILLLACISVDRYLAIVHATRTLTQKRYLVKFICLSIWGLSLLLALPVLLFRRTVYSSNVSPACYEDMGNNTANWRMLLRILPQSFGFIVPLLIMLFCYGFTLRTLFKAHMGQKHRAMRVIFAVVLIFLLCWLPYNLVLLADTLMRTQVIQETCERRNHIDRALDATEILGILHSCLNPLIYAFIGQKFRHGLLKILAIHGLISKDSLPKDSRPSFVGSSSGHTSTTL

[10] = target: Melatonin receptor type 1A (Homo sapiens) (UniProt P48039); experiment: Displacement of [125I]2-iodomelatonin from human recombinant ML1A receptor expressed in CHO cells at 10^-5 M; format: cell-based; how it was run: as §3
Chain of Melatonin receptor type 1A (Homo sapiens) (P48039 whole entry): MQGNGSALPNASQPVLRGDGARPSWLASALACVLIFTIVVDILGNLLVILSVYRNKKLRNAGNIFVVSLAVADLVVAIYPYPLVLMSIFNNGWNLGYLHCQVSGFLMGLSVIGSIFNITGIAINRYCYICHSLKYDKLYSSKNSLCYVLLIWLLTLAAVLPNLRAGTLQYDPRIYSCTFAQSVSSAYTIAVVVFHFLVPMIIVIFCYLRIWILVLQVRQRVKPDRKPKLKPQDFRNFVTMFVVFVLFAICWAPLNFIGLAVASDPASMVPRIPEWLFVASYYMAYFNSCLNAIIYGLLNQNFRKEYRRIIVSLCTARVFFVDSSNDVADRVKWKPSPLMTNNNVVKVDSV

[11] = target: Kappa-type opioid receptor (Rattus norvegicus) (UniProt P34975); experiment: Displacement of [3H]U 69593 from rat recombinant kappa-type opioid receptor expressed in CHO cells at 10^-5 M; format: cell-based; how it was run: as §4
Chain of Kappa-type opioid receptor (Rattus norvegicus) (P34975 whole entry): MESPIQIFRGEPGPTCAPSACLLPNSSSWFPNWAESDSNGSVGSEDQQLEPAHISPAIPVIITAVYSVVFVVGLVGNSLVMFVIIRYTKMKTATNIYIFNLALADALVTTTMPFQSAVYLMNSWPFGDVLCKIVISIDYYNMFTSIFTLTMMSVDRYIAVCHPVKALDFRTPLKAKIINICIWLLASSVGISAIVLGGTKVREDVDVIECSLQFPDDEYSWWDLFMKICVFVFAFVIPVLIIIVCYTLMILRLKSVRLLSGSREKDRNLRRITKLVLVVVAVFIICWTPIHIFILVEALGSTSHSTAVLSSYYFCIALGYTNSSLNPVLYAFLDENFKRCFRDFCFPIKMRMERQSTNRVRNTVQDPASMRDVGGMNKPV

[12] = target: Prostaglandin E2 receptor EP4 subtype (Homo sapiens) (UniProt P35408); experiment: Displacement of [3H]PGE2 from human recombinant prostanoid EP4 receptor expressed in HEK293 cells at 10^-5 M; format: cell-based; how it was run: as §3
Chain of Prostaglandin E2 receptor EP4 subtype (Homo sapiens) (P35408 whole entry): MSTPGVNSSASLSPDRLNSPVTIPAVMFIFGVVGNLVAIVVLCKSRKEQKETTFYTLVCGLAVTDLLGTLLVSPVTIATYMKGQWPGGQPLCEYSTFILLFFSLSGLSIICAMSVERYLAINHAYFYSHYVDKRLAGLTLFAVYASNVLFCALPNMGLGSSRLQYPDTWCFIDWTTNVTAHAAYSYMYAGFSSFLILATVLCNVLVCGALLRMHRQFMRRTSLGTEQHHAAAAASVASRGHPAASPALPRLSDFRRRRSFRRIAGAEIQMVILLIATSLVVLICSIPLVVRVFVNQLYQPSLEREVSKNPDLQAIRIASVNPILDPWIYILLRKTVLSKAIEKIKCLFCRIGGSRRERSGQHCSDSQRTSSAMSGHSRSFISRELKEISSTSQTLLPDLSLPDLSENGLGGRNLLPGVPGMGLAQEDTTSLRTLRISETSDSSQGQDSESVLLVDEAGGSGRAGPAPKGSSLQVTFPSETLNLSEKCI

[13] = Ratio of drug level in brain to plasma in CD1 mouse at 1 mg/kg, iv administered as single dose measured after 240 mins by LC/ESI-MS/MS analysis; format: ADME, organism-based; details: brain and plasma, read-out: BPR
Mus musculus [14] = experiment: Neurotoxicity in mouse at 30 mg/kg, ip after 0.5 hrs by rotarod test; format: toxicity, organism-based; details: in vivo
How it was run: (§5)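 Mice were dosed ip with compound suspended in 0.5% methylcellulose. Rotarod: a 1 in. knurled rod turning at 6 rpm. Neurotoxicity was scored as failure to stay on the rod for at least 1 min in each of three trials. Results are given as the number of animals affected out of the number tested.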

Mus musculus [15] = experiment: Neurotoxicity in mouse at 30 mg/kg, ip after 4 hrs by rotarod test; format: toxicity, organism-based; details: in vivo; how it was run: as §5
Mus musculus [16] = experiment: Neurotoxicity in mouse at 300 mg/kg, ip after 0.5 hrs by rotarod test; format: toxicity, organism-based; details: in vivo; how it was run: as §5
Mus musculus [17] = experiment: Analgesic activity in mouse assessed as reduction in AUC of formalin-induced licking time during acute phase at 13 mg/kg, ip relative to control; format: functional
How it was run: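 Formalin injected into a mouse hindlimb; total licking time taken as pain intensity. Compound given ip at 13 mg/kg as a suspension in 0.5% methylcellulose; vehicle-only animals served as controls.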

Vibrio harveyi = experiment: Antimutagenic activity against Vibrio harveyi BB7XM assessed as inhibition of NQNO-induced mutagenicity after 48 hrs; format: functional
How it was run: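 V. harveyi cultures grown exponentially to A600 0.1 at 30 °C, exposed to test compound for 15 min, then to NQNO, and grown on to A600 0.3–0.4. 5 × 10⁶ cells plated on BOSS agar with neomycin (100, final). Neomycin-resistant colonies counted after 48 h at 30 °C. Result given as % inhibition of NQNO mutagenicity; three independent repeats.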

[18] = Half life in CD1 mouse plasma at 1 mg/kg, iv measured up to 240 mins by LC/ESI-MS/MS analysis; format: ADME, organism-based
How it was run: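 Male CD1 mice, fasted overnight, were dosed iv at 1 mg/kg. Under ketamine/xylazine, blood was collected at 0, 5, 15, 30, 60, 120 and 240 min, one sample per animal, four mice per time point. Plasma concentrations were measured by LC/ESI-MS/MS. Terminal t1/2 was taken as 0.693/kz, with kz from log-linear regression, using non-compartmental analysis.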

Mus musculus [19] = experiment: AUMC (0 to infinity) in CD1 mouse plasma at 12.92 mg/kg, ig measured up to 240 mins by LC/ESI-MS/MS analysis; format: ADME, organism-based; details: in vivo, po, 4 h
[20] = Absolute bioavailability in CD1 mouse plasma at 12.92 mg/kg, ig measured up to 240 mins by LC/ESI-MS/MS analysis; format: ADME, organism-based; details: po
Mus musculus [21] = experiment: Tmax in CD1 mouse plasma at 12.92 mg/kg, ip measured up to 240 mins by LC/ESI-MS/MS analysis; format: ADME, organism-based; details: in vivo, 4 h
[22] = MRT in CD1 mouse plasma at 12.92 mg/kg, ip measured up to 240 mins by LC/ESI-MS/MS analysis; format: ADME, organism-based
[23] = Tmax in CD1 mouse brain at 1 mg/kg, iv measured up to 240 mins by LC/ESI-MS/MS analysis; format: ADME, organism-based
[24] = Tmax in CD1 mouse brain at 12.92 mg/kg, ip measured up to 240 mins by LC/ESI-MS/MS analysis; format: ADME, organism-based
[25] = Ratio of drug level in brain to plasma in CD1 mouse at 1 mg/kg, iv administered as single dose measured after 5 mins by LC/ESI-MS/MS analysis; format: ADME, organism-based; details: brain and plasma, read-out: BPR
[26] = Ratio of drug level in brain to plasma in CD1 mouse at 12.92 mg/kg, ip administered as single dose measured after 15 mins by LC/ESI-MS/MS analysis; format: ADME, organism-based; details: brain and plasma, read-out: BPR
[27] = Ratio of drug level in brain to plasma in CD1 mouse at 12.92 mg/kg, ip administered as single dose measured after 120 mins by LC/ESI-MS/MS analysis; format: ADME, organism-based; details: brain and plasma, read-out: BPR
hERG (KCNH2) = hERG (KCNH2) (Homo sapiens, UniProt Q12809); experiment: Displacement of [3H]astemizole from human recombinant ERG expressed in HEK293 cells at 10^-4 M; format: cell-based; details: HEK293 cells that express human recombinant ERG, probe [3H]astemizole
Chain of hERG (KCNH2) (Q12809 whole entry): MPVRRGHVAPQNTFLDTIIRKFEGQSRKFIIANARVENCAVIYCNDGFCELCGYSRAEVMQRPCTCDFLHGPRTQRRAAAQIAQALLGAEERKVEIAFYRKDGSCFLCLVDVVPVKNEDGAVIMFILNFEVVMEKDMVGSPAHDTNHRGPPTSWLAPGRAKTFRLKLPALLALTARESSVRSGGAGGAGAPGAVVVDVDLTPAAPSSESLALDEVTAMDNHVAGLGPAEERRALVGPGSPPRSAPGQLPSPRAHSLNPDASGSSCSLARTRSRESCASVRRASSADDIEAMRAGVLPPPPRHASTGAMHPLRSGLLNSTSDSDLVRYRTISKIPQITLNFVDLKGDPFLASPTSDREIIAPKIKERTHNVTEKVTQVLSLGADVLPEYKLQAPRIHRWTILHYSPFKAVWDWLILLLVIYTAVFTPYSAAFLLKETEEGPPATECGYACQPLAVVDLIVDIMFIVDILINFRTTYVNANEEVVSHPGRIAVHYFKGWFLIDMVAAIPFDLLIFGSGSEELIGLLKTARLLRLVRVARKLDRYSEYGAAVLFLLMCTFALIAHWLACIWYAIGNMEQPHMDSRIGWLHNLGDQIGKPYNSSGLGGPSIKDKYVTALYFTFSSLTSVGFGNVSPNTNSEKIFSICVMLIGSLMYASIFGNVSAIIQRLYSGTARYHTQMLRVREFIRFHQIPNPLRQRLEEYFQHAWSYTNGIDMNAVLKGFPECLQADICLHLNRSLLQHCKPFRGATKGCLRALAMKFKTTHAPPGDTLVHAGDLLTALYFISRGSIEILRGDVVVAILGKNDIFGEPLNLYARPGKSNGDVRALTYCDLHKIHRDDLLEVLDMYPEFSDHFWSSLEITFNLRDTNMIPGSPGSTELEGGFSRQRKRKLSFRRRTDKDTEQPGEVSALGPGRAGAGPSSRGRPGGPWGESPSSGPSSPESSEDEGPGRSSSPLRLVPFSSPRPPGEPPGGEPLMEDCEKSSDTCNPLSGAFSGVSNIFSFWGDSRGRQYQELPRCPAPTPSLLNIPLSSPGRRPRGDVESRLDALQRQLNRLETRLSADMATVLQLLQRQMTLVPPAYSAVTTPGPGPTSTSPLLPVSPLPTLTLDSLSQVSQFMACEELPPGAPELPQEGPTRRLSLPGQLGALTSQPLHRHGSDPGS

Cc1cccc(C)c1OCCOCCN[C@@H](C)CO
Activity (Rattus norvegicus [1]): inactive
Activity (Mus musculus [2]): inactive
Activity (Rattus norvegicus [3]): inactive
Activity (Mus musculus [4]): inactive
Activity (Mus musculus [5]): inactive
Activity (Rattus norvegicus [6]): Active
inhibition [7]: -4%
inhibition [8]: 5.2%
inhibition [9]: 2.7%
inhibition [10]: -7.5%
inhibition [11]: 54%
inhibition [12]: 3%

Cc1cccc(C)c1OCCOCCN[C@H](C)CO.Cl
Kp at 4 h [13]: 2.98
Activity (Mus musculus [14]): Non-toxic
Activity (Mus musculus [15]): Non-toxic
Activity (Mus musculus [16]): Toxic
inhibition in vivo at 13 mg/kg (Mus musculus [17]): 54.9%
inhibition (INH) (Vibrio harveyi): 41%
half-life [18]: 51.5 min
AUMC (Mus musculus [19]): 266 ng·h²/mL
bioavailability [20]: 2.98%
Tmax (Mus musculus [21]): 5 min
MRT [22]: 1.42 h
Tmax [23]: 5 min
Tmax [24]: 15 min
Kp at 5 min [25]: 5.27
Kp at […] [26]: 2.55
Kp at 2 h [27]: 2.86
inhibition at 100 µM (hERG (KCNH2)): 3.6%

Cc1cccc(C)c1OCCOCCN[C@H](C)CO
inhibition [7]: -0.8%
inhibition [8]: 10.1%
inhibition [9]: 2.9%
inhibition [11]: 29.3%
inhibition [12]: 14.9%
